From ChEMBL document CHEMBL3526095, “Characterization of the in vitro and in vivo metabolism and disposition and cytochrome P450 inhibition/induction profile of saxagliptin in human” (Drug Metab Dispos, 2012)

What was measured:
Cytochrome P450 2B6 [1] = biological target: T1, Cytochrome P450 2B6 (Homo sapiens, UniProt P20813); test: Inhibition of CYP2B6 in human liver microsomes assessed as bupropion hydroxylation after 3 mins by LC-MS/MS analysis in presence of NADPH; format: ADME
T1 sequence (P20813 whole entry): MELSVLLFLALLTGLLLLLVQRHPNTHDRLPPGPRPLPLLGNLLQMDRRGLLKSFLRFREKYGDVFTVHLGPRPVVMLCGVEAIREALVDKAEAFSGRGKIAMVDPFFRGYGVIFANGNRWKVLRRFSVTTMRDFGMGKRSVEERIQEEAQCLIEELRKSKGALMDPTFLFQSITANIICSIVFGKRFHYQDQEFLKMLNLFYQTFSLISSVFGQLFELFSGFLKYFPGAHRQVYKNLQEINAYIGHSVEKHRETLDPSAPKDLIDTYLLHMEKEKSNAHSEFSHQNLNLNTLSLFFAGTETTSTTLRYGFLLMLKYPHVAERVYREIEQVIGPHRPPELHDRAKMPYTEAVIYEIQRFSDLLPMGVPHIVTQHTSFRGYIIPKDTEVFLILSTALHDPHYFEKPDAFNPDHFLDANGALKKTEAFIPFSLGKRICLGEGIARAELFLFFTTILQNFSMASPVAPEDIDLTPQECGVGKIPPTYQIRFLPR
How it was run: (§1)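 Pooled HLM from 15 donors, probe substrate near its experimentally determined level, in 100 mM phosphate buffer pH 7.4 at 37°C. Saxagliptin tested at 0.1–50 µM, M2 at 0.1–200 µM. Direct inhibition: 3-min equilibration, then reaction started with 1 mM NADPH. Time-dependent inhibition: 15-min preincubation with or without NADPH, then substrate added.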

Cytochrome P450 2C8 [2] = biological target: T2, Cytochrome P450 2C8 (Homo sapiens, UniProt P10632); test: Inhibition of CYP2C8 in human liver microsomes assessed as paclitaxel 6alpha-hydroxylation after 3 mins by LC-MS/MS analysis in presence of NADPH; format: ADME; how it was run: as §1
T2 sequence (P10632 whole entry): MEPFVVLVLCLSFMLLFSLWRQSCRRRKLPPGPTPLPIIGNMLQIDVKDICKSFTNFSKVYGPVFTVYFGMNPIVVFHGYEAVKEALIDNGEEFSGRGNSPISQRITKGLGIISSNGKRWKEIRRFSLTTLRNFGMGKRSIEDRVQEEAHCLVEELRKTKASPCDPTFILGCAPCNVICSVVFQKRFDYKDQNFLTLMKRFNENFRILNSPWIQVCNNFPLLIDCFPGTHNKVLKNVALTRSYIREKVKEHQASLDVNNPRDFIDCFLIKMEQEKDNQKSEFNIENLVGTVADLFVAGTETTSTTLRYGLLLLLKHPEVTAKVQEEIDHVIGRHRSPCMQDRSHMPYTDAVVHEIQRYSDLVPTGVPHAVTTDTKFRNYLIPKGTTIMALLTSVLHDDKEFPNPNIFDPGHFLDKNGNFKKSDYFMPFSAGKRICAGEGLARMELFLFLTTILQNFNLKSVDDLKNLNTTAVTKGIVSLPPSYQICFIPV

Cytochrome P450 2C9 [3] = biological target: T3, Cytochrome P450 2C9 (Homo sapiens, UniProt P11712); test: Inhibition of CYP2C9 in human liver microsomes assessed as paclitaxel 6alpha-hydroxylation after 3 mins by LC-MS/MS analysis in presence of NADPH; format: ADME; conditions: in the assay text read “tolbutamide hydroxylation” for “paclitaxel 6alpha-hydroxylation”; how it was run: as §1
Cytochrome P450 2C19 [4] = biological target: T4, Cytochrome P450 2C19 (Homo sapiens, UniProt P33261); test: Inhibition of CYP2C19 in human liver microsomes assessed as (S)-mephenytoin 4'-hydroxylation after 3 mins by LC-MS/MS analysis; format: ADME; how it was run: as §1
Cytochrome P450 2D6 [5] = biological target: T5, Cytochrome P450 2D6 (Homo sapiens, UniProt P10635); test: Inhibition of CYP2D6 in human liver microsomes assessed as bufuralol 1'-hydroxylation after 3 mins by LC-MS/MS analysis; format: ADME
Cytochrome P450 2E1 [6] = biological target: T6, Cytochrome P450 2E1 (Homo sapiens, UniProt P05181); test: Inhibition of CYP2E1 in human liver microsomes assessed as chlorzoxazone 6-hydroxylation after 3 mins by LC-MS/MS analysis in presence of NADPH; format: ADME
Cytochrome P450 2B6 [7] = biological target: T1, Cytochrome P450 2B6; test: Inhibition of CYP2B6 in human liver microsomes assessed as bupropion hydroxylation preincubated for 15 mins by LC-MS/MS analysis in presence of NADPH; format: ADME; how it was run: as §1
Cytochrome P450 2C8 [8] = biological target: T2, Cytochrome P450 2C8; test: Inhibition of CYP2C8 in human liver microsomes assessed as paclitaxel 6alpha-hydroxylation preincubated for 15 mins by LC-MS/MS analysis in presence of NADPH; format: ADME; how it was run: as §1
Cytochrome P450 2C9 [9] = biological target: T3, Cytochrome P450 2C9; test: Inhibition of CYP2C9 in human liver microsomes assessed as paclitaxel 6alpha-hydroxylation preincubated for 15 mins by LC-MS/MS analysis in presence of NADPH; format: ADME; conditions: in the assay text read “tolbutamide hydroxylation” for “paclitaxel 6alpha-hydroxylation”; how it was run: as §1
Cytochrome P450 2C19 [10] = biological target: T4, Cytochrome P450 2C19; test: Inhibition of CYP2C19 in human liver microsomes assessed as (S)-mephenytoin 4'-hydroxylation preincubated for 15 mins by LC-MS/MS analysis; format: ADME; how it was run: as §1
Cytochrome P450 2D6 [11] = biological target: T5, Cytochrome P450 2D6; test: Inhibition of CYP2D6 in human liver microsomes assessed as bufuralol 1'-hydroxylation preincubated for 15 mins by LC-MS/MS analysis; format: ADME
How it was run: (§2)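 Time-dependent format. Pooled human liver microsomes (15 donors) were preincubated 15 min at 37°C with test compound, with and without 1 mM NADPH. The probe substrate was then added at the same concentration as in the direct assay.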

Cytochrome P450 2E1 [12] = biological target: T6, Cytochrome P450 2E1; test: Inhibition of CYP2E1 in human liver microsomes assessed as chlorzoxazone 6-hydroxylation preincubated for 15 mins by LC-MS/MS analysis in presence of NADPH; format: ADME; how it was run: as §2
Hepatocyte [13] = test: Induction of CYP1A2 mRNA expression in human hepatocytes assessed as phenacetin O-deethylation up to 25 uM by LC-MS/MS analysis; format: ADME, cell-based
How it was run: (§3)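 Primary hepatocytes from three donors treated once daily for 3 days: saxagliptin 0.2–25 µM, M2 0.2–100 µM, 0.1% DMSO as vehicle. Microsomal activity assayed by LC-MS/MS: phenacetin 100 µM with 0.02 mg/ml protein (CYP1A2), bupropion 250 µM with 0.02 mg/ml (CYP2B6), testosterone 200 µM with 0.01 mg/ml (CYP3A4). mRNA measured by TaqMan qPCR as 2^ΔCT relative to endogenous control and DMSO.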

[14] = Drug metabolism in human assessed as metabolite level in urine at 50 mg, po up to 168 hrs by LC-MS/MS analysis; format: ADME, organism-based; conditions: in vivo
How it was run: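 Single 50-mg oral solution dose of [14C]saxagliptin (91.5 µCi) given to healthy male subjects after a 10-h fast. Urine collected as 0–12 h and 12–24 h pools, then in 24-h intervals to 168 h. Saxagliptin and M2 measured by validated positive-ESI LC-MS/MS with MRM; urine standard curves 25–5000 ng/ml for saxagliptin and 50–10,000 ng/ml for M2.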

Hepatocyte [15] = test: Induction of CYP3A4 mRNA expression in human hepatocytes assessed as testosterone 6beta-hydroxylation up to 100 uM by LC-MS/MS analysis; format: ADME, cell-based; how it was run: as §3
Cytochrome P450 3A5 = Cytochrome P450 3A5 (Homo sapiens, UniProt P20815); test: Drug metabolism assessed as human CYP3A5-mediated metabolite formation treated with 10 uM of [14C]saxagliptin after 30 mins by LC-MS/MS analysis; format: ADME; conditions: recombinant enzyme, 0.5 h
How it was run: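 Expressed human CYP3A4 or CYP3A5 at 500 pmol/ml, incubated with 10 µM [14C]saxagliptin and 1 mM NADPH in 100 mM phosphate buffer pH 7.4 at 37°C for 30 min. Stopped with ice-cold acetonitrile; analysed by LC-MS/MS and off-line radioanalysis.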

T6 sequence (P05181 whole entry): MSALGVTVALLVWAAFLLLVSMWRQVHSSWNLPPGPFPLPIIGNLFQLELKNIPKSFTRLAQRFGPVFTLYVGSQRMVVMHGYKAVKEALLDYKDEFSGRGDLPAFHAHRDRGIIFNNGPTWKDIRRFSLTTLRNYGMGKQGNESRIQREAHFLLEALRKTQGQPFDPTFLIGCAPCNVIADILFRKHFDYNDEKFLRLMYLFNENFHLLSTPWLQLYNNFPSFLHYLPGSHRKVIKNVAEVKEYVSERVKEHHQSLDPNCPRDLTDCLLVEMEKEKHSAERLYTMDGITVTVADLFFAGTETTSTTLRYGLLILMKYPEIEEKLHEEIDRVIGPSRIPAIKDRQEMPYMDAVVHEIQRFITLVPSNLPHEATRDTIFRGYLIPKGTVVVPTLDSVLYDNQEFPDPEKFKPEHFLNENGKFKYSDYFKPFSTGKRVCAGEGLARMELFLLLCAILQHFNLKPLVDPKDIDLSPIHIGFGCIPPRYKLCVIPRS
T3 sequence (P11712 whole entry): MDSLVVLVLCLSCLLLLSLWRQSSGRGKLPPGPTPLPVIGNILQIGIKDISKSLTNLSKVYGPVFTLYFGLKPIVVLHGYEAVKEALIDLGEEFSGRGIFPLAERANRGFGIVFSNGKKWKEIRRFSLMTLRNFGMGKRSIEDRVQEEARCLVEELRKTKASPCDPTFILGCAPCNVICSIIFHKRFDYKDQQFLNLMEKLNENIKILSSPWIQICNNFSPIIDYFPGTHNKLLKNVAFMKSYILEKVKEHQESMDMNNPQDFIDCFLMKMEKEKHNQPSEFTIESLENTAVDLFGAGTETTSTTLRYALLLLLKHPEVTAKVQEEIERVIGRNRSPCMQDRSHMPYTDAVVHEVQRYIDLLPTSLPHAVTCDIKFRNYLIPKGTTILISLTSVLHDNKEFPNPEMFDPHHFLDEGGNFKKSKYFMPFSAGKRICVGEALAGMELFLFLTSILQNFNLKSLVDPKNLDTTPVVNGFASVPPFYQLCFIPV
T5 sequence (P10635 whole entry): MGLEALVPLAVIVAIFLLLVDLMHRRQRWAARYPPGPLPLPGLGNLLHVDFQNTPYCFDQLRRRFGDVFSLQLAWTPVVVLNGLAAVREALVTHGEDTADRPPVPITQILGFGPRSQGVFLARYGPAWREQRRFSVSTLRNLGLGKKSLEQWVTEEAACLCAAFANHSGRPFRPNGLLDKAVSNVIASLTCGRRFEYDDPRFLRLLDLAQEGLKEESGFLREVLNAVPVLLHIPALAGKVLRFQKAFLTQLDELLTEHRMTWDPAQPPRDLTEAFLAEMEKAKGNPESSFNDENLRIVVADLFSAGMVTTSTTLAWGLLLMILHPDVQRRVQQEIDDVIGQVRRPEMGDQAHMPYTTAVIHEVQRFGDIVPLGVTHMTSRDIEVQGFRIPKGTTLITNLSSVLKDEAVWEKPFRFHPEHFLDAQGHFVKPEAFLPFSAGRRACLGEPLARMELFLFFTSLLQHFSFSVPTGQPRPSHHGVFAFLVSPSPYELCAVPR
T4 sequence (P33261 whole entry): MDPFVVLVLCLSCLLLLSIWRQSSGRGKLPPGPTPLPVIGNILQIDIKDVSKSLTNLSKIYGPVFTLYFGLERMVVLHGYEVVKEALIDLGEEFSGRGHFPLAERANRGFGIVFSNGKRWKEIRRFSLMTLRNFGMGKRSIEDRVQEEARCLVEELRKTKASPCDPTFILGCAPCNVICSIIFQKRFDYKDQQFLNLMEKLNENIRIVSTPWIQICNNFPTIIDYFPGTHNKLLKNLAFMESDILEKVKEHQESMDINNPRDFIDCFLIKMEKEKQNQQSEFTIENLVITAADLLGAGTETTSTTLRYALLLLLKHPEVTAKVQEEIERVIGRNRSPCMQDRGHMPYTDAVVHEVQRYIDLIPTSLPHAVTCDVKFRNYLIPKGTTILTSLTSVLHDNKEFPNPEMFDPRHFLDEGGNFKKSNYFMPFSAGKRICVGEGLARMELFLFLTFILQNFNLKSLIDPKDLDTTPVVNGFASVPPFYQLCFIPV
Chain of Cytochrome P450 3A5 (P20815 whole entry): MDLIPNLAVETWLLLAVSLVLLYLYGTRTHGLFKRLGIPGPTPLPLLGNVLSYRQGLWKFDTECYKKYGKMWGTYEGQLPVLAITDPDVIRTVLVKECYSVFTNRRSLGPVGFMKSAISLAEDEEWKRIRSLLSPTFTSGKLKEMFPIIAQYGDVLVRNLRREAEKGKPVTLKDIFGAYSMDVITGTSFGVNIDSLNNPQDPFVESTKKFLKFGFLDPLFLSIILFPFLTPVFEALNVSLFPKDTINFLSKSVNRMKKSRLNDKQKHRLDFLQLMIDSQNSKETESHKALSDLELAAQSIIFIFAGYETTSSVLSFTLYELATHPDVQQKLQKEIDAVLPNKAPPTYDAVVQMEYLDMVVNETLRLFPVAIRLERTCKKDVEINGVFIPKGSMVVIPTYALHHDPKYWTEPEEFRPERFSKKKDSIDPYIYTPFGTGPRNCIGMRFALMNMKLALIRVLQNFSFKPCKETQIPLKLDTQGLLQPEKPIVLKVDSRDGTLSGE

Row | IC50 (Cytochrome P450 2B6 [1]) [µM] | IC50 (Cytochrome P450 2C8 [2]) [µM] | IC50 (Cytochrome P450 2C9 [3]) [µM] | IC50 (Cytochrome P450 2C19 [4]) [µM] | IC50 (Cytochrome P450 2D6 [5]) [µM] | IC50 (Cytochrome P450 2E1 [6]) [µM] | IC50 (Cytochrome P450 2B6 [7]) [µM] | IC50 (Cytochrome P450 2C8 [8]) [µM] | IC50 (Cytochrome P450 2C9 [9]) [µM] | IC50 (Cytochrome P450 2C19 [10]) [µM] | IC50 (Cytochrome P450 2D6 [11]) [µM] | IC50 (Cytochrome P450 2E1 [12]) [µM] | Activity (Hepatocyte [13]) | Drug metabolism [14] | Activity (Hepatocyte [15]) | Drug metabolism (Cytochrome P450 3A5) | SMILES
1 | > 50 | > 50 | > 50 | > 50 | > 50 | > 50 | > 50 | > 50 | > 50 | > 50 | > 50 | > 50 | Not Active | metabolite_detected | – | – | N#C[C@@H]1C[C@@H]2C[C@@H]2N1C(=O)[C@@H](N)C12CC3CC(CC(O)(C3)C1)C2 [SAXAGLIPTIN ANHYDROUS]
2 | > 200 | > 200 | > 200 | > 200 | > 200 | > 200 | > 200 | > 200 | > 200 | > 200 | > 200 | > 200 | – | – | Not Active | metabolite_detected | N#C[C@@H]1C[C@@H]2C[C@@H]2N1C(=O)[C@@H](N)C12CC3CC(O)(CC(O)(C3)C1)C2
